Assay results taken from ChEMBL document CHEMBL1154792, “chi-Conopeptide pharmacophore development: toward a novel class of norepinephrine transporter inhibitor (Xen2174) for pain” (J Med Chem, 2009).
The source made the active and inactive calls. The rule behind the calls is not given here. Where a SMILES comes first, the peptide text is derived from it. Bridges are numbered along the chain shown (N, C = ends). [ ]: non-standard residue; d: D form. Pro(3S-OH) = O=C(O)[C@H]1NCC[C@@H]1O; pGlu = O=C1CC[C@@H](C(=O)O)N1

Each compound was assayed against Sodium-dependent noradrenaline transporter (Homo sapiens, UniProt P23975) (assay: Displacement of [3H]nisoxetine from human NET expressed in COS7 cells). Details: COS-7.
Assay type: cell-based
How it was run: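 Membranes from COS-7 cells transfected with human NET were incubated with [3H]nisoxetine (4.3 nM) with or without peptide (1 nM to 100 μM, triplicate) for 1 h at RT. Filter-retained radioactivity was counted by liquid scintillation, and values are given as pIC50. Data are means of 2–5 experiments in triplicate; peptide concentration was set by calibrated HPLC at 214 nm.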

Chain of Sodium-dependent noradrenaline transporter (P23975 whole entry): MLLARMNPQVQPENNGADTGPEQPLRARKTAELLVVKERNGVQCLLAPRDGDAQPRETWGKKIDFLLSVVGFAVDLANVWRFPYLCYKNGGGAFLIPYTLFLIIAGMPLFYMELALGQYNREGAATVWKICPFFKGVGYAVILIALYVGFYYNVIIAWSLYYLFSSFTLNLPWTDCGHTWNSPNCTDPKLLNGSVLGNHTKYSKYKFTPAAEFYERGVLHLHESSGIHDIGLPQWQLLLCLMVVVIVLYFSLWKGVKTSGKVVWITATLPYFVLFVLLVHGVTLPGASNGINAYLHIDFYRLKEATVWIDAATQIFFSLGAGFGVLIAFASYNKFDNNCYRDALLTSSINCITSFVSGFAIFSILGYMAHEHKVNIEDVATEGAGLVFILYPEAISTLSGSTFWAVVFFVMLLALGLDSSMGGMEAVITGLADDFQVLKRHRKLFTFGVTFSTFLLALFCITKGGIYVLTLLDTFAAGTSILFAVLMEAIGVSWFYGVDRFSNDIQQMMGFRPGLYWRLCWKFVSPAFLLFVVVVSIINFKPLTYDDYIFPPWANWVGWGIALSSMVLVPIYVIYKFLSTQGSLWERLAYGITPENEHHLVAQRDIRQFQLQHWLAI

Structure (SMILES)	Activity
CCCC[C@@H]1NC(=O)[C@H](CCCCN)NC(=O)[C@H](Cc2ccc(O)cc2)NC(=O)CNC(=O)[C@@H]2CSSC[C@H](NC1=O)C(=O)N[C@@H](Cc1cnc[nH]1)C(=O)N1CC[C@H](O)[C@H]1C(=O)N[C@H](C(=O)O)CSSC[C@H](NC(=O)[C@@H](NC(=O)CNC(=O)[C@@H]1CCC(=O)N1)C(C)C)C(=O)N2	Active
CC(C)C[C@@H]1NC(=O)[C@H](CCCCN)NC(=O)[C@H](CCC(=O)O)NC(=O)CNC(=O)[C@@H]2CSSC[C@H](NC1=O)C(=O)N[C@@H](Cc1cnc[nH]1)C(=O)N1CC[C@H](O)[C@H]1C(=O)N[C@H](C(=O)O)CSSC[C@H](NC(=O)[C@@H](NC(=O)CNC(=O)[C@@H]1CCC(=O)N1)C(C)C)C(=O)N2	inactive
COc1ccc(C[C@@H]2NC(=O)CNC(=O)[C@@H]3CSSC[C@H](NC(=O)[C@H](CC(C)C)NC(=O)[C@H](CCCCN)NC(=O)[C@H](Cc4ccc(O)cc4)NC2=O)C(=O)N[C@@H](Cc2c[nH]c4ccccc24)C(=O)N2CC[C@H](O)[C@H]2C(=O)N[C@H](C(=O)O)CSSC[C@H](NC(=O)[C@@H](NC(=O)CNC(=O)[C@@H]2CCC(=O)N2)C(C)C)C(=O)N3)cc1 ([pGlu]GVCCGY(Me)YKLCW[Pro(3S-OH)]C-OH; disulfide 4-14, 5-11)	Active
CC(C)C[C@@H]1NC(=O)[C@H](CCCCN)NC(=O)[C@H](Cc2c[nH]c3ccccc23)NC(=O)CNC(=O)[C@@H]2CSSC[C@H](NC1=O)C(=O)N[C@@H](Cc1cnc[nH]1)C(=O)N1CC[C@H](O)[C@H]1C(=O)N[C@H](C(=O)O)CSSC[C@H](NC(=O)[C@@H](NC(=O)CNC(=O)[C@@H]1CCC(=O)N1)C(C)C)C(=O)N2	inactive
CC(C)C[C@@H]1NC(=O)[C@H](CCCCN)NC(=O)[C@H](CC2CCCCC2)NC(=O)CNC(=O)[C@@H]2CSSC[C@H](NC1=O)C(=O)N[C@@H](Cc1cnc[nH]1)C(=O)N1CC[C@H](O)[C@H]1C(=O)N[C@H](C(=O)O)CSSC[C@H](NC(=O)[C@@H](NC(=O)CNC(=O)[C@@H]1CCC(=O)N1)C(C)C)C(=O)N2	inactive
CC(C)C[C@H]1CC(=O)N[C@H]2CSSC[C@H](NC(=O)[C@@H](NC(=O)[C@@H](NC(=O)CNC(=O)[C@@H]3CCC(=O)N3)C(C)C)CSSC[C@@H](C(=O)O)NC(=O)[C@@H]3[C@@H](O)CCN3C(=O)[C@H](Cc3cnc[nH]3)NC2=O)C(=O)NCC(=O)N[C@@H](Cc2ccc(O)cc2)C(=O)N[C@@H](CCCCN)C(=O)N1	Active
COc1ccc(C[C@@H]2NC(=O)CNC(=O)[C@@H]3CSSC[C@H](NC(=O)[C@H](CC(C)C)NC(=O)[C@H](CCCCN)NC2=O)C(=O)N[C@@H](Cc2cnc[nH]2)C(=O)N2CC[C@H](O)[C@H]2C(=O)N[C@H](C(=O)O)CSSC[C@H](NC(=O)[C@@H](NC(=O)CNC(=O)[C@@H]2CCC(=O)N2)C(C)C)C(=O)N3)c(OC)c1	inactive
CC(C)C[C@@H]1NC(=O)[C@H](CCCCN)NC(=O)[C@H](CCCNC(=N)N)NC(=O)CNC(=O)[C@@H]2CSSC[C@H](NC1=O)C(=O)N[C@@H](Cc1cnc[nH]1)C(=O)N1CC[C@H](O)[C@H]1C(=O)N[C@H](C(=O)O)CSSC[C@H](NC(=O)[C@@H](NC(=O)CNC(=O)[C@@H]1CCC(=O)N1)C(C)C)C(=O)N2 ([pGlu]GVCCGRKLCH[Pro(3S-OH)]C-OH; disulfide 4-13, 5-10)	inactive
CC(C)C[C@@H]1NC(=O)[C@H](CCCCN)NC(=O)[C@H](CCCCN)NC(=O)CNC(=O)[C@@H]2CSSC[C@H](NC1=O)C(=O)N[C@@H](Cc1cnc[nH]1)C(=O)N1CC[C@H](O)[C@H]1C(=O)N[C@H](C(=O)O)CSSC[C@H](NC(=O)[C@@H](NC(=O)CNC(=O)[C@@H]1CCC(=O)N1)C(C)C)C(=O)N2 ([pGlu]GVCCGKKLCH[Pro(3S-OH)]C-OH; disulfide 4-13, 5-10)	inactive
CC(C)C[C@@H]1NC(=O)[C@H](CCCCN)NC(=O)[C@H](Cc2ccc(O)cc2)NC(=O)CNC(=O)[C@@H]2CSSC[C@H](NC1=O)C(=O)N[C@@H](Cc1cccnc1)C(=O)N1CC[C@H](O)[C@H]1C(=O)N[C@H](C(=O)O)CSSC[C@H](NC(=O)[C@@H](NC(=O)CNC(=O)[C@@H]1CCC(=O)N1)C(C)C)C(=O)N2	Active
CC(C)C[C@@H]1NC(=O)[C@H](CCCCN)NC(=O)[C@H](Cc2ccc(O)cc2)NC(=O)CNC(=O)[C@@H]2CSSC[C@H](NC1=O)C(=O)N[C@@H](Cc1cnc[nH]1)C(=O)N[C@H](CC(=O)O)C(=O)N[C@H](C(=O)O)CSSC[C@H](NC(=O)[C@@H](NC(=O)CNC(=O)[C@@H]1CCC(=O)N1)C(C)C)C(=O)N2	inactive
CC(C)C[C@@H]1NC(=O)[C@H](CCCCN)NC(=O)[C@H](Cc2ccc(O)cc2)NC(=O)CNC(=O)[C@H]2CSSC[C@@H](NC1=O)C(=O)N[C@@H](Cc1cnc[nH]1)C(=O)N1CC[C@H](O)[C@H]1C(=O)N[C@@H](C(=O)O)CSSC[C@@H](NC(=O)[C@@H](NC(=O)CNC(=O)[C@@H]1CCC(=O)N1)C(C)C)C(=O)N2	inactive
CC(C)C[C@@H]1NC(=O)[C@H](CCCCN)NC(=O)[C@H](Cc2cccs2)NC(=O)CNC(=O)[C@@H]2CSSC[C@H](NC1=O)C(=O)N[C@@H](Cc1cnc[nH]1)C(=O)N1CC[C@H](O)[C@H]1C(=O)N[C@H](C(=O)O)CSSC[C@H](NC(=O)[C@@H](NC(=O)CNC(=O)[C@@H]1CCC(=O)N1)C(C)C)C(=O)N2	inactive
CC(C)C[C@@H]1NC(=O)[C@H](CCCCN)NC(=O)[C@H](Cc2ccc(O)cc2)NC(=O)CNC(=O)[C@@H]2CSSC[C@H](NC1=O)C(=O)N[C@@H](Cc1ccco1)C(=O)N1CC[C@H](O)[C@H]1C(=O)N[C@H](C(=O)O)CSSC[C@H](NC(=O)[C@@H](NC(=O)CNC(=O)[C@@H]1CCC(=O)N1)C(C)C)C(=O)N2	Active
CC(C)C[C@@H]1NC(=O)[C@H](CCCCN)NC(=O)[C@H]2CCCN2C(=O)CNC(=O)[C@@H]2CSSC[C@H](NC1=O)C(=O)N[C@@H](Cc1cnc[nH]1)C(=O)N1CC[C@H](O)[C@H]1C(=O)N[C@H](C(=O)O)CSSC[C@H](NC(=O)[C@@H](NC(=O)CNC(=O)[C@@H]1CCC(=O)N1)C(C)C)C(=O)N2	inactive
CC(C)C[C@@H]1NC(=O)[C@H](CCCCN)NC(=O)[C@H](CCC(N)=O)NC(=O)CNC(=O)[C@@H]2CSSC[C@H](NC1=O)C(=O)N[C@@H](Cc1cnc[nH]1)C(=O)N1CC[C@H](O)[C@H]1C(=O)N[C@H](C(=O)O)CSSC[C@H](NC(=O)[C@@H](NC(=O)CNC(=O)[C@@H]1CCC(=O)N1)C(C)C)C(=O)N2 ([pGlu]GVCCGQKLCH[Pro(3S-OH)]C-OH; disulfide 4-13, 5-10)	inactive
CC(C)C[C@@H]1NC(=O)[C@H](CCCCN)NC(=O)[C@H](Cc2ccc(O)cc2)NC(=O)CNC(=O)[C@@H]2CSSC[C@H](NC1=O)C(=O)N[C@@H](Cc1ccc(O)cc1)C(=O)N1CC[C@H](O)[C@H]1C(=O)N[C@H](C(=O)O)CSSC[C@H](NC(=O)[C@@H](NC(=O)CNC(=O)[C@@H]1CCC(=O)N1)C(C)C)C(=O)N2 ([pGlu]GVCCGYKLCY[Pro(3S-OH)]C-OH; disulfide 4-13, 5-10)	Active
CC(C)C[C@@H]1NC(=O)[C@H](CCCCN)NC(=O)[C@H](Cc2ccc(O)cc2)NC(=O)CNC(=O)[C@@H]2CSSC[C@H](NC1=O)C(=O)N[C@@H](CCCNC(=N)N)C(=O)N1CC[C@H](O)[C@H]1C(=O)N[C@H](C(=O)O)CSSC[C@H](NC(=O)[C@@H](NC(=O)CNC(=O)[C@@H]1CCC(=O)N1)C(C)C)C(=O)N2	Active
COc1ccc(C[C@@H]2NC(=O)CNC(=O)[C@@H]3CSSC[C@H](NC(=O)[C@H](CC(C)C)NC(=O)[C@H](CCCCN)NC2=O)C(=O)N[C@@H](Cc2cnc[nH]2)C(=O)N2CC[C@H](O)[C@H]2C(=O)N[C@H](C(=O)O)CSSC[C@H](NC(=O)[C@@H](NC(=O)CNC(=O)[C@@H]2CCC(=O)N2)C(C)C)C(=O)N3)cc1	Active
CC(C)C[C@@H]1NC(=O)[C@H](CCCCN)NC(=O)[C@H](CO)NC(=O)CNC(=O)[C@@H]2CSSC[C@H](NC1=O)C(=O)N[C@@H](Cc1cnc[nH]1)C(=O)N1CC[C@H](O)[C@H]1C(=O)N[C@H](C(=O)O)CSSC[C@H](NC(=O)[C@@H](NC(=O)CNC(=O)[C@@H]1CCC(=O)N1)C(C)C)C(=O)N2 ([pGlu]GVCCGSKLCH[Pro(3S-OH)]C-OH; disulfide 4-13, 5-10)	inactive

Organism: Rattus norvegicus
Assay: Toxicity in CCI rat pain model assessed as side effects
Assay type: organism-based
Details: in vivo
How it was run: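 Rats with unilateral sciatic chronic constriction injury received a single intrathecal bolus via an implanted cannula 14 days after surgery, with morphine and vehicle as comparators. Compound-related behavioural observations were recorded alongside von Frey paw-withdrawal testing. Three animals per analogue.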

Structure (SMILES)	Activity
CC(C)C[C@@H]1NC(=O)[C@H](CCCCN)NC(=O)[C@H](Cc2ccc(O)cc2)NC(=O)CNC(=O)[C@@H]2CSSC[C@H](NC1=O)C(=O)N[C@@H](Cc1cnc[nH]1)C(=O)N1CC[C@H](O)[C@H]1C(=O)N[C@H](C(=O)O)CSSC[C@H](NC(=O)[C@@H](NC(=O)CNC(=O)[C@H](N)CCCNC(=N)N)C(C)C)C(=O)N2	Toxic
CC(C)C[C@@H]1NC(=O)[C@H](CCCCN)NC(=O)[C@H](Cc2ccc(O)cc2)NC(=O)CNC(=O)[C@@H]2CSSC[C@H](NC1=O)C(=O)N[C@@H](Cc1cnc[nH]1)C(=O)N1CC[C@H](O)[C@H]1C(=O)N[C@H](C(=O)O)CSSC[C@H](NC(=O)[C@@H](NC(=O)CNC(=O)[C@H](CC(N)=O)NC(=O)[C@@H](N)Cc1c[nH]c3ccccc13)C(C)C)C(=O)N2	Toxic
CCCC[C@H](N)C(=O)NCC(=O)N[C@H](C(=O)N[C@H]1CSSC[C@@H](C(=O)O)NC(=O)[C@@H]2[C@@H](O)CCN2C(=O)[C@H](Cc2cnc[nH]2)NC(=O)[C@@H]2CSSC[C@H](NC1=O)C(=O)NCC(=O)N[C@@H](Cc1ccc(O)cc1)C(=O)N[C@@H](CCCCN)C(=O)N[C@@H](CC(C)C)C(=O)N2)C(C)C	Toxic
CC(C)C[C@@H]1NC(=O)[C@H](CCCCN)NC(=O)[C@H](Cc2ccc(O)cc2)NC(=O)CNC(=O)[C@@H]2CSSC[C@H](NC1=O)C(=O)N[C@@H](Cc1cnc[nH]1)C(=O)N1CC[C@H](O)[C@H]1C(=O)N[C@H](C(=O)O)CSSC[C@H](NC(=O)[C@@H](NC(=O)CNC(=O)[C@H](N)CC(N)=O)C(C)C)C(=O)N2	Toxic
